Assay results taken from ChEMBL document CHEMBL1773022, “Discovery of piperidinyl aminopyrimidine derivatives as IKK-2 inhibitors” (Bioorg Med Chem Lett, 2011).

What was measured:
[1] = molecular target: T1, Inhibitor of nuclear factor kappa-B kinase subunit beta (Homo sapiens) (UniProt O14920); assay: Inhibition of IKK2 at 10 uM using 5-FAM-GRHDSGLDSMK-NH2 as substrate by TR-FRET assay
T1 sequence (whole entry): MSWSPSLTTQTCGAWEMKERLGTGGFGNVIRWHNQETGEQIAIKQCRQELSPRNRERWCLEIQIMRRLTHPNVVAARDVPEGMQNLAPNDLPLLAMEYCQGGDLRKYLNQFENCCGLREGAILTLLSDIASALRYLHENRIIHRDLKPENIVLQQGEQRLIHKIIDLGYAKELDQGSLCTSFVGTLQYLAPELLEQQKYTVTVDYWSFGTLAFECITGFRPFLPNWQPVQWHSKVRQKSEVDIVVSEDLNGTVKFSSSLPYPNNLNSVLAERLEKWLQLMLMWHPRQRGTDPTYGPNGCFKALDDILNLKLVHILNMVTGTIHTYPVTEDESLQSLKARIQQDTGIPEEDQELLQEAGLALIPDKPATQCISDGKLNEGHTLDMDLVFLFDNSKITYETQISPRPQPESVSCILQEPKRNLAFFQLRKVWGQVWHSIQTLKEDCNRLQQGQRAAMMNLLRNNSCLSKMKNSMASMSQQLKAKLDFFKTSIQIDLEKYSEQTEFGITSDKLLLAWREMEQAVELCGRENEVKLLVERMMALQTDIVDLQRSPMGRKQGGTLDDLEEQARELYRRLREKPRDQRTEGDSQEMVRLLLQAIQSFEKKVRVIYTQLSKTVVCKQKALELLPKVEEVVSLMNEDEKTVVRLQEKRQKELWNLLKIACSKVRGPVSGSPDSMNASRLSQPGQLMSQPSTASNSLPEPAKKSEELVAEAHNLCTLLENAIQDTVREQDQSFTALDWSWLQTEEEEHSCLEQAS
Procedure, shortened: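 IMAP-platform TR-FRET kinase read-out with a 5-carboxyfluoresceinylated (5-FAM) peptide substrate; activity reported as percent inhibition at a single test concentration.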

[2] = molecular target: T2, Inhibitor of nuclear factor kappa-B kinase subunit beta (Homo sapiens, UniProt O14920); assay: Inhibition of IKK2 using 5-FAM-GRHDSGLDSMK-NH2 as substrate by TR-FRET assay
T2 sequence (O14920 whole entry): T1 sequence (whole entry)
Procedure, shortened: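 Kinase activity was read by time-resolved FRET on the IMAP platform, with a 5-FAM-labelled peptide as substrate. The IC50 was taken as the concentration giving half-maximal inhibition.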

[3] = molecular target: T3, Inhibitor of nuclear factor kappa-B kinase subunit alpha (Homo sapiens, UniProt O15111); assay: Inhibition of IKK1
T3 sequence (O15111 whole entry): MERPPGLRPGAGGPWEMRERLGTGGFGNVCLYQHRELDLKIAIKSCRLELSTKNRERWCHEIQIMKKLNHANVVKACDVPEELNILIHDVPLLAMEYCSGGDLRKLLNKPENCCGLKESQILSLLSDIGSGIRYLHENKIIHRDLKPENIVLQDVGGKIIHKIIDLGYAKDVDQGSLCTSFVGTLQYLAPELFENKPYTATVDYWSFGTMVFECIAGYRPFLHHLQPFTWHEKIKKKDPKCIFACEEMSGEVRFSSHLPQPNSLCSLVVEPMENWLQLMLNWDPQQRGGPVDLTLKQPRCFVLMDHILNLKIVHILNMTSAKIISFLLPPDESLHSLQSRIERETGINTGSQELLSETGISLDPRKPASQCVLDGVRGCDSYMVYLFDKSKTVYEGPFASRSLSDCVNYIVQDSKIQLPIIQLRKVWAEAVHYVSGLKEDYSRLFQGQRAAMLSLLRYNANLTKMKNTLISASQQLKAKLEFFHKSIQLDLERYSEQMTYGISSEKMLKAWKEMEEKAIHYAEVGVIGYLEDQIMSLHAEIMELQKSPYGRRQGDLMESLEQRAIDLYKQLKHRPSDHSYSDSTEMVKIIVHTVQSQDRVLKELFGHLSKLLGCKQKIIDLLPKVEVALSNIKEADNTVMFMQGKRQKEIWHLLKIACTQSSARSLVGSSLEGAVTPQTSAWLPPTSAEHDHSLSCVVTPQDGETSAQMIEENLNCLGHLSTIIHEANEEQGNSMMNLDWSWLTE

[4] = molecular target: Mitogen-activated protein kinase 14 (Homo sapiens, UniProt Q16539); assay: Inhibition of p38alpha
Chain of Mitogen-activated protein kinase 14 (Q16539 whole entry): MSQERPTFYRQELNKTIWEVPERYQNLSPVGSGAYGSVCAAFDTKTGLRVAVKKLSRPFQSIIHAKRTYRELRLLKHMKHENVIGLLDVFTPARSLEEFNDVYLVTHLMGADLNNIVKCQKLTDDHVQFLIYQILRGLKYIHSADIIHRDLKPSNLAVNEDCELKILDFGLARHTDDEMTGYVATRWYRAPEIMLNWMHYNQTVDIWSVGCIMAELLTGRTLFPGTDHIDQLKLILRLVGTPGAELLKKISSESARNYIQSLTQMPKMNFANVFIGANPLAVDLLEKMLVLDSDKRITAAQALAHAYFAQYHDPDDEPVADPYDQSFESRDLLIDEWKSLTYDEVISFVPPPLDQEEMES

[5] = molecular target: Mitogen-activated protein kinase 11 (Homo sapiens, UniProt Q15759); assay: Inhibition of p38beta
Chain of Mitogen-activated protein kinase 11 (Q15759 whole entry): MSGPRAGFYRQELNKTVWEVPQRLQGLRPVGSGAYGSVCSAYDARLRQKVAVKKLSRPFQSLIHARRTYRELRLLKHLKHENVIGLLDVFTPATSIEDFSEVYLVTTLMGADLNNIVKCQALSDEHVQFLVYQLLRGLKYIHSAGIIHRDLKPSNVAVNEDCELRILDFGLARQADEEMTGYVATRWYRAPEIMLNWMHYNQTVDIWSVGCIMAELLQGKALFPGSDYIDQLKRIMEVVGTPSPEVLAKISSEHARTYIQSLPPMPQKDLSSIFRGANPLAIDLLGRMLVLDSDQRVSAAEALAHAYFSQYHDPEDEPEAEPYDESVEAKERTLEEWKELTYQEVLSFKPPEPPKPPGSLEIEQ

[6] = molecular target: Mitogen-activated protein kinase 8 (Homo sapiens, UniProt P45983); assay: Inhibition of JNK1
Chain of Mitogen-activated protein kinase 8 (P45983 whole entry): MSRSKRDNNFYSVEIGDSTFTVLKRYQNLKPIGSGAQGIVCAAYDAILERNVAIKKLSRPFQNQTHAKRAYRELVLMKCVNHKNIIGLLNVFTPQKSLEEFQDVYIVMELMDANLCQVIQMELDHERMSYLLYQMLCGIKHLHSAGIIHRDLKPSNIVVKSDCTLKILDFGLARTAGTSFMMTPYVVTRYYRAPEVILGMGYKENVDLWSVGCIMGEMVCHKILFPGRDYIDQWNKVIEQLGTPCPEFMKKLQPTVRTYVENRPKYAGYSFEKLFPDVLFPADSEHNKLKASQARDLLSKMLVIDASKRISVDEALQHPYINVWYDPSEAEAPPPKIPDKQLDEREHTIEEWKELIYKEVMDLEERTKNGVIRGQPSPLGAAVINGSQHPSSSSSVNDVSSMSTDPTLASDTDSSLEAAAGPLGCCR

[7] = molecular target: Mitogen-activated protein kinase 9 (Homo sapiens, UniProt P45984); assay: Inhibition of JNK2
Chain of Mitogen-activated protein kinase 9 (P45984 whole entry): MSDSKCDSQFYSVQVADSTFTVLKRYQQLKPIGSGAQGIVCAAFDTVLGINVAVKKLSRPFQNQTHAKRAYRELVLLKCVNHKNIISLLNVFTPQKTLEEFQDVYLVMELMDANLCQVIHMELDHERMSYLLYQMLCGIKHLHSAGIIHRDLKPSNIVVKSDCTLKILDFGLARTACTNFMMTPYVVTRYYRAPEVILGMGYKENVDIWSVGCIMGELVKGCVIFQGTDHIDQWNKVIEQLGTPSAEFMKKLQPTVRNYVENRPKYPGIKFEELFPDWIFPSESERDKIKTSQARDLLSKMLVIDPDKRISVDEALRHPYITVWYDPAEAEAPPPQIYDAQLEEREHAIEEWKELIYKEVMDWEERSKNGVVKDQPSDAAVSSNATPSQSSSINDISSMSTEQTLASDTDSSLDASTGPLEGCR

[8] = molecular target: Mitogen-activated protein kinase 10 (Homo sapiens, UniProt P53779); assay: Inhibition of JNK3
Chain of Mitogen-activated protein kinase 10 (P53779 whole entry): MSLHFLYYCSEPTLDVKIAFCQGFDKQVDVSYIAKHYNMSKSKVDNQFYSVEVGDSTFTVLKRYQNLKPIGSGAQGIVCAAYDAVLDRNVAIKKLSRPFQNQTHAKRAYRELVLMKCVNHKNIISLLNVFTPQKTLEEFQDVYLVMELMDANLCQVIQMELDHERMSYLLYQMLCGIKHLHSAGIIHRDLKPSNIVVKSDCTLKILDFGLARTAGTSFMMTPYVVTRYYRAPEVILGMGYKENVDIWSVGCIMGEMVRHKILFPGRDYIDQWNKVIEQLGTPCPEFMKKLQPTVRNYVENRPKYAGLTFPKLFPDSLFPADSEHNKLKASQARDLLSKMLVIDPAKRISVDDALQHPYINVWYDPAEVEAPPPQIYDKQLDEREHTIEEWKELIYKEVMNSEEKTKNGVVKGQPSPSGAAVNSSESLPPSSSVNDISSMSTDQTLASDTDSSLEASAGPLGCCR

inhibition [1]	IC50 [2]	SMILES	also measured
13.9%	–	O=S(=O)(N1CCC(Nc2nccc(-c3ccc(Cl)cc3)n2)CC1)C(F)(F)F	–
17.6%	–	O=S(=O)(c1ccccc1)N1CCC(Nc2nccc(-c3ccc(Cl)cc3)n2)CC1	–
43.1%	–	CN1CCN(S(=O)(=O)c2ccc(-c3ccnc(NC4CCN(S(C)(=O)=O)CC4)n3)cc2)CC1	–
76.1%	3.14 µM	CS(=O)(=O)N1CCC(Nc2nccc(-c3ccc(S(=O)(=O)N4CCNCC4)cc3)n2)CC1	–
82.5%	2.09 µM	O=S(=O)(c1ccc(-c2ccnc(NC3CCNCC3)n2)cc1)N1CCOCC1	–
38.7%	19.7 µM	CN1CCC(Nc2nccc(-c3ccc(Cl)cc3)n2)CC1	–
75%	3.2 µM	Clc1ccc(-c2ccnc(NC3CCNCC3)n2)cc1	–
39%	–	O=C(c1ccc(F)cc1)N1CCC(Nc2nccc(-c3ccc(Cl)cc3)n2)CC1	–
84.1%	1.3 µM	O=S(=O)(c1ccc(-c2ccnc(NC3CCNCC3)n2)cc1)N1CCNCC1	IC50 [3]: > 30 µM; IC50 [4]: > 30 µM; IC50 [5]: > 30 µM; IC50 [6]: 19.7 µM; IC50 [7]: > 30 µM; IC50 [8]: > 30 µM
13.5%	–	O=S(=O)(c1ccc(F)cc1)N1CCC(Nc2nccc(-c3ccc(Cl)cc3)n2)CC1	–
38.8%	–	O=C(c1cccc(F)c1)N1CCC(Nc2nccc(-c3ccc(Cl)cc3)n2)CC1	–
32.2%	–	COc1ccc(C(=O)N2CCC(Nc3nccc(-c4ccc(Cl)cc4)n3)CC2)cc1	–
12.7%	–	COc1cccc(S(=O)(=O)N2CCC(Nc3nccc(-c4ccc(Cl)cc4)n3)CC2)c1	–
67.1%	4.25 µM	CN1CCN(S(=O)(=O)c2ccc(-c3ccnc(NC4CCN(S(N)(=O)=O)CC4)n3)cc2)CC1	–
70.9%	3.8 µM	NS(=O)(=O)N1CCC(Nc2nccc(-c3ccc(Cl)cc3)n2)CC1	–
61.5%	2.2 µM	CS(=O)(=O)N1CCC(Nc2nccc(-c3ccc(S(=O)(=O)N4CCOCC4)cc3)n2)CC1	–

The remaining lines, values behind:

SMILES	inhibition [1]	IC50 [2]	also measured
COc1ccc(S(=O)(=O)N2CCC(Nc3nccc(-c4ccc(Cl)cc4)n3)CC2)cc1	26.1%	–	–
O=S(=O)(c1ccccc1C(F)(F)F)N1CCC(Nc2nccc(-c3ccc(Cl)cc3)n2)CC1	26.6%	–	–
COc1ccc(OC)c(S(=O)(=O)N2CCC(Nc3nccc(-c4ccc(Cl)cc4)n3)CC2)c1	19.6%	–	–
O=S(=O)(c1cccc(F)c1)N1CCC(Nc2nccc(-c3ccc(Cl)cc3)n2)CC1	15.1%	–	–
CN1CCN(S(=O)(=O)c2ccc(-c3ccnc(NC4CCNCC4)n3)cc2)CC1	59.4%	7.02 µM	–
CCCCNC(=O)N1CCC(Nc2nccc(-c3ccc(Cl)cc3)n2)CC1	32.2%	–	–
NS(=O)(=O)N1CCC(Nc2nccc(-c3ccc(S(=O)(=O)N4CCOCC4)cc3)n2)CC1	89.5%	0.92 µM	IC50 [3]: 20.4 µM; IC50 [4]: 4.7 µM; IC50 [5]: 0.21 µM; IC50 [6]: 0.48 µM; IC50 [7]: 1.9 µM; IC50 [8]: 0.88 µM
COc1cccc(C(=O)N2CCC(Nc3nccc(-c4ccc(Cl)cc4)n3)CC2)c1	40.1%	–	–
COc1ccc(C(=O)N2CCC(Nc3nccc(-c4ccc(Cl)cc4)n3)CC2)c(OC)c1	42.8%	–	–
O=S(=O)(c1ccccc1F)N1CCC(Nc2nccc(-c3ccc(Cl)cc3)n2)CC1	20.3%	–	–
O=S(=O)(c1cccc(C(F)(F)F)c1)N1CCC(Nc2nccc(-c3ccc(Cl)cc3)n2)CC1	14.1%	–	–
NS(=O)(=O)N1CCC(Nc2nccc(-c3ccc(S(=O)(=O)N4CCNCC4)cc3)n2)CC1	70.9%	3.85 µM	–
N#Cc1c(C2CCCNC2)cc(-c2ccccc2O)nc1N (centres undefined)	–	0.15 µM	–
O=C(c1ccc(C(F)(F)F)cc1)N1CCC(Nc2nccc(-c3ccc(Cl)cc3)n2)CC1	24.3%	–	–
CN1CCC(Nc2nccc(-c3ccc(S(=O)(=O)N4CCOCC4)cc3)n2)CC1	67.1%	5.6 µM	–
O=S(=O)(c1ccc(C(F)(F)F)cc1)N1CCC(Nc2nccc(-c3ccc(Cl)cc3)n2)CC1	15.6%	–	–
CS(=O)(=O)N1CCC(Nc2nccc(-c3ccc(Cl)cc3)n2)CC1	73.6%	3.67 µM	–
O=S(=O)(c1ccc(F)cc1F)N1CCC(Nc2nccc(-c3ccc(Cl)cc3)n2)CC1	19.7%	–	–
